ChEMBL document CHEMBL4828740, “Discovery of Quinoxaline-Based P1-P3 Macrocyclic NS3/4A Protease Inhibitors with Potent Activity against Drug-Resistant Hepatitis C Virus Variants” (J Med Chem, 2021)

How the values were obtained:
[1] = biological target: Hepatitis C virus serine protease, NS3/NS4A (Hepatitis C virus, UniProt A3EZI9+D2K2A8); assay: Inhibition of HCV GT-1a NS3/4a protease using Ac-DE-D(Edans)-EE-Abu-c-[COO]-AS-K(Dabcy1)-NH2 preincubated for 1 hr followed by substrate addition; assay type: protein complex, Hepatitis C virus subtype 1a
[2] = tested on: Hepatitis C virus; assay: Antiviral activity against HCV genotype 1b infected in human Huh7 cells incubated for 96 hrs by luciferase assay; assay type: functional, organism-based, Hepacivirus hominis; settings: Huh-7, 96 h
Method in brief: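 Con1 (GT-1b) luciferase reporter replicon carrying the H77 (GT-1a) NS3 protease region, either WT or with A156T or D168A introduced by megaprimer mutagenesis. Cured Huh7 cells grown in DMEM with 10% heat-inactivated FBS and 0.1 mM non-essential amino acids. Cells electroporated with replicon RNA and kept with serially diluted inhibitor.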

[3] = tested on: Hepatitis C virus; assay: Antiviral activity against HCV genotype 1b harboring A156T mutant infected in human Huh7 cells incubated for 96 hrs by luciferase assay; assay type: functional, organism-based, Hepacivirus hominis; settings: subtype 1b, Huh-7, 96 h
Method in brief: (§1)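 Con1 (GT-1b) luciferase reporter replicon carrying the H77 (GT-1a) NS3 protease region, with the mutation introduced by megaprimer site-directed mutagenesis. Cured Huh7 cells were grown in DMEM with 10% heat-inactivated FBS and 0.1 mM non-essential amino acids, electroporated with replicon RNA transcripts, and kept with serially diluted inhibitor. EC50 was taken directly from the inhibition curves.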

[4] = tested on: Hepatitis C virus; assay: Antiviral activity against HCV genotype 1b harboring D168A mutant infected in human Huh7 cells incubated for 96 hrs by luciferase assay; assay type: functional, organism-based, Hepacivirus hominis; settings: subtype 1b, Huh-7, 96 h; method in brief: as §1

Row | Structure (SMILES) | Ki [1] [nM] | EC50 [2] [nM] | EC50 [3] [nM] | EC50 [4] [nM]
1 | CCC1(OC(=O)N[C@H]2CCCCC/C=C/[C@@H]3C[C@@]3(C(=O)NS(=O)(=O)C3(C)CC3)NC(=O)[C@@H]3C[C@@H](Oc4nc5cc(OC)ccc5nc4C)CN3C2=O)CCCC1 | 1.3 | 1.6 | 8.3 | 4.7
2 | COc1ccc2nc(C)c(O[C@@H]3C[C@H]4C(=O)N[C@]5(C(=O)NS(=O)(=O)C6(C)CC6)C[C@H]5/C=C/CCCCC[C@H](NC(=O)OC5(C)CC5)C(=O)N4C3)nc2c1 | 4.4 | 0.3 | 12 | 3.5
3 | COc1ccc2nc(C)c(O[C@@H]3C[C@H]4C(=O)N[C@]5(C(=O)NS(=O)(=O)C6(C)CC6)C[C@H]5/C=C/CCCCC[C@H](NC(=O)O[C@H](C)C(C)C)C(=O)N4C3)nc2c1 | 1.5 | 0.3 | 7.7 | 1.9
4 | COc1ccc2nc(C)c(O[C@@H]3C[C@H]4C(=O)N[C@]5(C(=O)NS(=O)(=O)C6(C)CC6)C[C@H]5/C=C/CCCCC[C@H](NC(=O)OC5CC(F)(F)C5)C(=O)N4C3)nc2c1 | 0.6 | 0.6 | 5.3 | 4.1
5 | COc1ccc2nc(O[C@@H]3C[C@H]4C(=O)N[C@]5(C(=O)NS(=O)(=O)C6(C)CC6)C[C@H]5/C=C/CCCCC[C@H](NC(=O)O[C@H](C)C5CC5)C(=O)N4C3)c(C(F)(F)F)nc2c1 | 12 | 2.6 | 44 | 19
6 | COc1ccc2nc(C)c(O[C@@H]3C[C@H]4C(=O)N[C@]5(C(=O)NS(=O)(=O)C6(C)CC6)C[C@H]5/C=C/CCCCC[C@H](NC(=O)OC(C)C)C(=O)N4C3)nc2c1 | 2.1 | – | – | –
7 | COc1ccc2nc(C)c(O[C@@H]3C[C@H]4C(=O)N[C@]5(C(=O)NS(=O)(=O)C6(C)CC6)C[C@H]5/C=C/CCCCC[C@H](NC(=O)OC5(C)CCC5)C(=O)N4C3)nc2c1 | 1.4 | 0.5 | 4.2 | 3.4
8 | COc1ccc2nc(C)c(O[C@@H]3C[C@H]4C(=O)N[C@]5(C(=O)NS(=O)(=O)C6(C)CC6)C[C@H]5/C=C/CCCCC[C@H](NC(=O)O[C@@H](C)C(F)(F)F)C(=O)N4C3)nc2c1 | 0.7 | 0.8 | 8.1 | –
9 | COc1ccc2nc(C)c(O[C@@H]3C[C@H]4C(=O)N[C@]5(C(=O)NS(=O)(=O)C6(C)CC6)C[C@H]5/C=C/CCCCC[C@H](NC(=O)O[C@@H](C)C(C)C)C(=O)N4C3)nc2c1 | 1.9 | 0.6 | 7 | 3.6
10 | COc1ccc2nc(C)c(O[C@@H]3C[C@H]4C(=O)N[C@]5(C(=O)NS(=O)(=O)C6(C)CC6)C[C@H]5/C=C/CCCCC[C@H](NC(=O)O[C@@H](C)C5CC5)C(=O)N4C3)nc2c1 | 1.8 | 5.3 | 128 | 10
11 | CCc1nc2ccc(OC)cc2nc1O[C@@H]1C[C@H]2C(=O)N[C@]3(C(=O)NS(=O)(=O)C4CC4)C[C@H]3/C=C/CCCCC[C@H](NC(=O)OC(C)(C)C)C(=O)N2C1 | – | – | – | 6.3
12 | COc1ccc2nc(C)c(O[C@@H]3C[C@H]4C(=O)N[C@]5(C(=O)NS(=O)(=O)C6(C)CC6)C[C@H]5/C=C/CCCCC[C@H](NC(=O)OCC5(C)CC5)C(=O)N4C3)nc2c1 | 0.7 | 0.8 | 8.5 | 3.8
13 | COc1ccc2nc(O[C@@H]3C[C@H]4C(=O)N[C@]5(C(=O)NS(=O)(=O)C6(C)CC6)C[C@H]5/C=C/CCCCC[C@H](NC(=O)OCC(C)C)C(=O)N4C3)c(C(F)(F)F)nc2c1 | 4 | 4.8 | 91 | 15
14 | COc1ccc2nc(O[C@@H]3C[C@H]4C(=O)N[C@]5(C(=O)NS(=O)(=O)C6(C)CC6)C[C@H]5/C=C/CCCCC[C@H](NC(=O)O[C@H](C)C(C)C)C(=O)N4C3)c(C(F)(F)F)nc2c1 | 3 | 2.1 | 45 | 6.3
15 | COc1ccc2nc(C)c(O[C@@H]3C[C@H]4C(=O)N[C@]5(C(=O)NS(=O)(=O)C6(C)CC6)C[C@H]5/C=C/CCCCC[C@H](NC(=O)O[C@H](C)C5CC5)C(=O)N4C3)nc2c1 | 1.5 | 0.3 | 11 | 3.7
